Measured values: ChEMBL document CHEMBL5365494, “Bis-6-amidino-benzothiazole Derivative that Cures Experimental Stage 1 African Trypanosomiasis with a Single Dose” (J Med Chem, 2023)
Activity calls are given as the source filed them. The rule behind the calls is not given here.

What was measured:
[1] = Cytotoxicity against rat L6 cells assessed as cell growth inhibition incubated for 6 days by resazurin dye based assay; format: toxicity
Summary of the method: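 Rat L6 myoblasts seeded at 1×10⁴ mL⁻¹ in RPMI-1640 with a range of compound concentrations, 6 days at 37 °C; resazurin added, 6 h further, fluorescence ex 545/em 590 nm.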

[2] = test system: Trypanosoma brucei brucei; assay: Antitrypanosomal activity against stage-1 bioluminescent Trypanosoma brucei brucei GVR35-VSL2 expressing red-shifted luciferase infected in BALB/c mouse assessed as parasite killing by measuring reduction in bioluminescent signal at 20 mg/kg, ip administered as single dose starting from 4 days post infection and measured on 3 to 7 days by luciferase based bioluminescence assay; format: functional, organism-based; details: time 3-7 day
Summary of the method: (§1)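 BALB/c mice infected with 30,000 bioluminescent bloodstream-form T. brucei; dosing i.p. or oral from 4 days post-infection, single or once daily for 4 days. Monitored by in vivo imaging after i.p. d-luciferin 150 mg kg⁻¹ under isoflurane, with total body flux from dorsal plus ventral images. Cure required negativity by both in vivo and ex vivo imaging.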

[3] = test system: Trypanosoma brucei; assay: Antitrypanosomal activity against blood stream form of Trypanosoma brucei 221a variant assessed as lethality at >=1.2 nM incubated for 3 days followed by replacement with fresh medium without compound and measured for 12 days by resazurin dye based fluorescence analysis relative to control; format: functional; details: time 3 day
Summary of the method: (§2)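 Bloodstream-form T. brucei seeded in flasks at 10^5 mL^-1 with a range of compound concentrations. Every 24 h parasites were sub-cultured back to 10^5 mL^-1 in continued compound presence, through day 10. Growth reported as cumulative parasite number. In a washout arm, parasites were exposed for 3 days, moved to compound-free medium and followed for 12 days.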

[4] = Drug uptake in blood stream form of Trypanosoma brucei at 10 ug/ml incubated for 6 hrs in presence of bafilomycin Al by fluorescence microscopy; format: ADME, tissue-based; details: dose 10 µg/ml
Summary of the method: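 Bloodstream-form T. brucei incubated 6 h with compound 10 μg mL⁻¹ with or without 8 nM BafA1, then imaged by fluorescence microscopy.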

[5] = test system: Trypanosoma brucei brucei; assay: (§3) Antitrypanosomal activity against stage-1 bioluminescent Trypanosoma brucei brucei GVR35-VSL2 expressing red-shifted luciferase infected in BALB/c mouse assessed as reduction in parasite growth without relapse at 5 to 20 mg/kg, ip administered once daily for 4 days starting from 4 days post infection by luciferase based bioluminescence assay; format: functional, organism-based; details: dose 5-20 mg/kg, time 4.0 day; summary of the method: as §1
[6] = test system: Trypanosoma brucei brucei; assay: Antitrypanosomal activity against stage-2 bioluminescent Trypanosoma brucei brucei GVR35-VSL2 expressing red-shifted luciferase infected in CD-1 mouse assessed as reduction in parasite growth at 10 to 20 mg/kg, ip administered daily for 3 days starting from 13 days post infection by bioluminescence based assay; format: functional, organism-based; details: dose 10-20 mg/kg, time 3.0 day
[7] = Drug localization in lysosomes of Trypanosoma brucei bloodstream form at 10 ug/ml measured after 6 hrs by TbCatL antibody based immunofluorescence microscopy; format: ADME, subcellular, Lysosome; details: dose 10 µg/ml
Summary of the method: (§4)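 Parasites exposed to compound 10 μg mL⁻¹ for 6 h, with or without BafA1 8 nM; fixed 4% PFA, permeabilized 0.1% Triton X-100, blocked 1% BSA, rabbit anti-TbCatL 1:200 overnight at 4 °C, then Alexa 488 anti-rabbit 2 μg mL⁻¹ 1 h at 37 °C; fluorescence microscopy.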

[8] = Toxicity in BALB/c mouse infected with bioluminescent Trypanosoma brucei brucei GVR35-VSL2 expressing red-shifted luciferase assessed as piloerection in animal at 20 mg/kg, po administered once daily for 4 days; format: organism-based; details: in vivo, 96 h, time 4 day
Summary of the method: (§5)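 Infected BALB/c mice (bioluminescent T. brucei, 30,000 parasites) dosed i.p. or orally once daily for 4 days starting day 4 post-infection; observed for piloerection, hunching, shaking, lack of activity and body weight change.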

[9] = Toxicity in BALB/c mouse infected with bioluminescent Trypanosoma brucei brucei GVR35-VSL2 expressing red-shifted luciferase assessed as shaking in animal at 20 mg/kg, po administered once daily for 4 days; format: organism-based; details: in vivo, 96 h, time 4 day; summary of the method: as §5
[10] = Drug localization in lysosomes of Trypanosoma brucei bloodstream form at 10 ug/ml by fluorescence microscopy; format: ADME, subcellular, Lysosome; details: TDE = time-dependent effect, time 1-24 hrs, dose 10 µg/ml
Summary of the method: (§6)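 Bloodstream-form T. brucei incubated with compound 10 μg mL⁻¹ for 60 or 180 min or 24 h; fixed in 4% PFA, mounted with DAPI, imaged by fluorescence microscopy (ex 550/em 585 nm).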

[11] = test system: Trypanosoma brucei brucei; assay: as §3, with “by measuring curation rate” for “without relapse”, “at” for “at 5 to”, “po” for “ip”, “assay relative to control” for “assay”; format: functional; set-up: scale not given: the % may be the effect or the level left; details: time 4 day; summary of the method: as §1
[12] = test system: Trypanosoma brucei; assay: Induction of tetracycline dependent drug resistant in Trypanosoma brucei MiTat 1.2, clone 221a assessed as outgrowth of resistant parasites at 1 to 2 ng/ml measured for 10 days; format: functional; details: dose 1-2 ng/ml, time 10.0 day
[13] = Drug localization in endosome of Trypanosoma brucei bloodstream form at 10 ug/ml measured after 6 hrs in presence of bafilomycin Al by TbCatL antibody based immunofluorescence microscopy; format: ADME, subcellular; details: dose 10 µg/ml; summary of the method: as §4
[14] = Apparent permeability across apical to basolateral side in MDCK-MDR1 cells at 10 uM measured for 60 mins by LC-MS/MS analysis; format: ADME, cell-based, Canis lupus familiaris; details: dog
Summary of the method: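 MDCKII-hMDR1 monolayers on inserts, compound 10 μM (1% DMSO) in duplicate, 60 min at 37 °C, bidirectional, with and without elacridar 2 μM. Amprenavir as P-gp control, Lucifer yellow for monolayer integrity; compound quantified by LC–MS/MS.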

[15] = test system: Trypanosoma brucei; assay: Antitrypanosomal activity against blood stream form of Trypanosoma brucei 221a variant assessed as parasite growth inhibition at 0.3 nM preincubated for 24 hrs followed by subculturing with fresh medium with compounds and measured after 6 days by resazurin dye based fluorescence analysis; format: functional, organism-based; details: time 7.0 day; summary of the method: as §2
[16] = test system: Plasmodium falciparum; assay: Antiplasmodial activity against Plasmodium falciparum 3D7 infected in human erythrocytes assessed as inhibition of asexual parasite development measured after 96 hrs by fluorescence based assay; format: functional, organism-based; details: 3D7, Erythrocyte
Summary of the method: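 3D7 asexual parasites in human erythrocytes (RPMI 1640, 0.5% Albumax II, 50 μM hypoxanthine, 2 mM L-glutamine, 5% CO2), 2% parasitemia/1% hematocrit; compound in DMSO dilutions, 96 h at 37 °C. Freeze-thaw, SYBR green lysis buffer, 1 h, fluorescence ex 485/em 535 nm. Normalized to DMSO and 1 μM dihydroartemisinin; EC50 from triplicate independent dose-response curves.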

[17] = Drug localization in lysosomes of Trypanosoma brucei bloodstream form assessed as colocalization at 10 ug/ml incubated upto 180 mins by LysoTrack dye based fluorescence microscopy; format: ADME, subcellular, Lysosome; details: 3 h, dose 10 µg/ml
Summary of the method: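 Parasites pre-loaded with 100 nM LysoTracker for 45 min, washed, then exposed to compound 10 μg mL⁻¹; aliquots fixed in 4% PFA at each timepoint, DAPI-mounted, imaged by fluorescence microscopy.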

[18] = Drug localization in lysosomes of Trypanosoma brucei bloodstream form at 10 ug/ml measured after 6 hrs in presence of bafilomycin Al by TbCatL antibody based immunofluorescence microscopy; format: ADME, subcellular, Lysosome; details: dose 10 µg/ml; summary of the method: as §4
[19] = Toxicity in BALB/c mouse infected with bioluminescent Trypanosoma brucei brucei GVR35-VSL2 expressing red-shifted luciferase assessed as body weight loss at 20 mg/kg, ip administered once daily for 4 days; format: organism-based; details: in vivo, 96 h, time 4 day; summary of the method: as §5
[20] = Drug localization in nucleus of Trypanosoma brucei bloodstream form at 10 ug/ml measured for 180 mins by fluorescence microscopy; format: ADME, subcellular; details: 3 h, dose 10 µg/ml; summary of the method: as §6
[21] = test system: Trypanosoma brucei brucei; assay: as §3, with “growth” for “growth without relapse”, “at 2” for “at 5 to 20”, “administered as single dose” for “administered once daily”, “for 1 day” for “for 4 days”; format: functional, organism-based; summary of the method: as §1

SMILES: CS(=O)(=O)O.CS(=O)(=O)O.N=C(N)c1ccc2nc(C3CCC(c4nc5ccc(C(=N)N)cc5s4)CC3)sc2c1 (stereo unspecified)
- EC50 at 6 days [1]: 13.4 µM
- Activity [2]: Active
- Activity [3]: 100%
- Drug uptake [4]: Not Active
- Activity [5]: Active
- Activity [6]: inactive
- Drug uptake [7]: Active
- Activity [8]: Non-Toxic
- Activity [9]: Non-Toxic
- Drug uptake [10]: Tde
- Activity [11]: 20%
- Activity [12]: inactive
- Drug uptake [13]: Not Active
- Papp A→B at 1 h, 10 µM [14]: < 0.1 ×10⁻⁶ cm/s
- Activity [15]: Active
- EC50 [16]: 0.0253 µM
- Drug uptake [17]: Active
- Drug uptake [18]: Not Active
- Activity [19]: < 10%
- Drug uptake [20]: Not Active
- Activity [21]: inactive
